Measurements from ChEMBL document CHEMBL4219076, “Synthesis, spectroscopic studies and biological evaluation of acridine derivatives: The role of aggregation on the photodynamic efficiency” (Bioorg Med Chem Lett, 2018).
Calls of active or inactive are those of the source. The rule behind the calls is not given here.

Tests used:
Hep 3B2 [1] = assay: Photocytotoxicity in human Hep3B cells assessed as cell damage at 20 uM preincubated for 1 hr followed by 365 nanometer UV light irradiation for 3 mins by propidium iodide/Hoechst 33342 staining based static cytometry coupled fluorescence microscopic method (reference value: 1.25%); type: functional
Summary of the method: (§1)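 Hep3B cells exposed to photosensitizer for 1 h, then irradiated at 365 nm for 3 min. PI-positive cells were quantified by fluorescence microscopy coupled with static cytometry and expressed as percentage of cells, with untreated cells as reference.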

HUVEC [2] = assay: Cytotoxicity against HUVEC assessed as reduction in cell viability at 1 to 20 uM incubated for 3 hrs followed by incubation in compound free medium for 21 hrs under dark condition by MTT assay; type: functional, cell-based; conditions: Homo sapiens
[3] = Induction of singlet oxygen production in CH3CN upon irradiation of 365 nanometer light assessed as oxygenation of 1,5-DHN by measuring quantum yield at 33 uM by UV-Visible spectroscopic method; type: functional
Summary of the method: (§2)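 Singlet oxygen generation was followed by oxygenation of 1,5-dihydroxynaphthalene to juglone. Sensitizer solutions were irradiated in quartz cuvettes with 365 nm light.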

Hep 3B2 [4] = assay: Cytotoxicity against human Hep3B cells assessed as reduction in cell viability at 1 to 20 uM after 24 hrs under dark condition by MTT assay; type: functional, cell-based
Hep 3B2 [5] = assay: Photocytotoxicity in human Hep3B cells assessed as cell damage at 10 uM preincubated for 1 hr followed by 365 nanometer UV light irradiation for 3 mins by propidium iodide staining based confocal fluorescence laser scanning microscopic method; type: functional
Summary of the method: (§3)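 Hep3B cells, 30.000 cells/well, exposed to photosensitizer ([…] as printed) for 1 h, then irradiated with a 365 nm UV lamp, 6 W, for 3 min. Damaged or dead cells stained with propidium iodide (1 mM as printed) and imaged by confocal laser scanning microscopy, ex 488 nm, em 500–700 nm. Irradiated control wells received no photosensitizer.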

[6] = Induction of singlet oxygen production in H2O upon irradiation of 365 nanometer light assessed as oxygenation of 1,5-DHN by measuring quantum yield at 33 uM by UV-Visible spectroscopic method; type: functional; summary of the method: as §2
HUVEC [7] = assay: Cytotoxicity against HUVEC assessed as reduction in cell viability at 1 to 20 uM after 3 hrs under dark condition by MTT assay; type: functional, cell-based; conditions: Homo sapiens
[8] = Dark toxicity in human Hep3B cells assessed as cell damage at 20 uM after 1 hr by propidium iodide/Hoechst 33342 staining based static cytometry coupled fluorescence microscopic method (reference value: 1.25%); conditions: hep 3b2, 1 h
Hep 3B2 [9] = assay: Cytotoxicity against human Hep3B cells assessed as reduction in cell viability at 1 to 20 uM incubated for 3 hrs followed by incubation in compound free medium for 21 hrs under dark condition by MTT assay; type: functional, cell-based
[10] = Self-aggregating property assessed as diameter of nanostructure by DLS method; type: physicochemical
[11] = Induction of singlet oxygen production in 50% H2O/CH3CN mixture upon irradiation of 365 nanometer light assessed as oxygenation of 1,5-DHN by UV-Visible spectroscopic method; type: functional; summary of the method: as §2
[12] = Induction of singlet oxygen production in 90% H2O/CH3CN mixture upon irradiation of 365 nanometer light assessed as oxygenation of 1,5-DHN by UV-Visible spectroscopic method; type: functional; summary of the method: as §2
HUVEC [13] = assay: Cytotoxicity against HUVEC assessed as reduction in cell viability after 3 hrs under dark condition by MTT assay; type: functional, cell-based; conditions: Homo sapiens
Hep 3B2 [14] = assay: Photocytotoxicity in human Hep3B cells assessed as cell damage preincubated for 1 hr followed by 365 nanometer UV light irradiation for 3 mins by propidium iodide staining based confocal fluorescence laser scanning microscopic method; type: functional; summary of the method: as §3
[15] = Drug uptake in human Hep3B cell endoplasmic reticulum at 10 uM after 1 hr by Draq5 staining based bright field microscopic method; type: ADME, subcellular; conditions: hep 3b2, 1 h
Hep 3B2 [16] = assay: Cytotoxicity against human Hep3B cells assessed as reduction in cell viability after 3 hrs under dark condition by MTT assay; type: functional, cell-based
HUVEC [17] = assay: Cytotoxicity against HUVEC assessed as cell viability at 1 to 20 uM after 24 hrs under dark condition by MTT assay relative to control; type: functional, Homo sapiens
[18] = Drug uptake in human Hep3B cell nuclear membrane at 10 uM after 1 hr by Draq5 staining based bright field microscopic method; type: ADME, cell membranes; conditions: hep 3b2, 1 h
HUVEC [19] = assay: Cytotoxicity against HUVEC assessed as cell viability at 1 to 20 uM after 3 hrs under dark condition by MTT assay relative to control; type: functional, Homo sapiens
[20] = Drug uptake in human Hep3B cell lysosome at 10 uM after 1 hr by Draq5 staining based bright field microscopic method; type: ADME, subcellular; conditions: hep 3b2, 1 h
[21] = Self-aggregating property assessed as diameter of nanostructure by scanning electron microscopic method; type: physicochemical
Hep 3B2 [22] = assay: Photocytotoxicity in human Hep3B cells assessed as cell damage preincubated for 1 hr followed by 365 nanometer UV light irradiation for 3 mins by propidium iodide/Hoechst 33342 staining based static cytometry coupled fluorescence microscopic method; type: functional; summary of the method: as §1
[23] = Self-aggregating property assessed as diameter of nanostructure by transmission electron microscopic method; type: physicochemical
[24] = Drug uptake in human Hep3B cell mitochondria at 10 uM after 1 hr by Draq5 staining based bright field microscopic method; type: ADME; conditions: hep 3b2, 1 h

With `CCCNC(=O)[C@@H](NC(=O)c1c2ccccc2nc2ccccc12)C(C)C` the Activity (Hep 3B2 [1]) was 8.7%, the Activity (HUVEC [2]) was “inactive” and the Activity [3] was 0.97. The Activity (Hep 3B2 [4]) was “inactive”, the Activity (Hep 3B2 [5]) was “Active” and the Activity [6] was 0.263. For the same compound, the Activity (HUVEC [7]) was “inactive”, the Activity [8] was 3.38% and the Activity (Hep 3B2 [9]) was “inactive”. The Activity [10] was “Not Active”, the Activity [11] was “Active” and the Activity [12] was “Active”.
In the case of `CC(C)[C@H](NC(=O)c1c2ccccc2nc2ccccc12)C(=O)NCCCCCCCCNC(=O)[C@@H](NC(=O)c1c2ccccc2nc2ccccc12)C(C)C`, the Activity (HUVEC [2]) is reported as “inactive”, the Activity (HUVEC [13]) is reported as “Dose-dependent effect” and the IC50 (HUVEC [13]) is reported as 18.6 µM. The Activity (Hep 3B2 [14]) was “inactive”, the Drug uptake [15] was “Not Active” and the Activity (Hep 3B2 [16]) was “Dose-dependent effect”. For the same compound, the IC50 (Hep 3B2 [16]) was 29.5 µM, the Activity [3] was 0.96 and the Activity (Hep 3B2 [4]) was “Active”. For the same compound, the Activity (HUVEC [17]) was 27%, the Drug uptake [18] was “Active” and the Activity (HUVEC [19]) was 46%. The Activity [6] was 0.01, the Drug uptake [20] was “Not Active” and the Activity [21] was 93 nm. For the same compound, the Activity (Hep 3B2 [22]) was “inactive”, the Activity (Hep 3B2 [9]) was “inactive” and the Activity [23] was 135 nm. For the same compound, the Activity [10] was 122 nm, the Activity [11] was “inactive” and the Drug uptake [24] was “Not Active”. For the same compound, the Activity [12] was “inactive”.
